These results are taken from ChEMBL document CHEMBL1138910, “Racemic and chiral sulfoxides as potential prodrugs of 4-pyrone COX-2 inhibitors” (Bioorg Med Chem Lett, 2006).

A short description of data set [1]: Metabolic stability in human liver microsomes at 5 uM after 30 min […]. Type of data set: ADME, Microsome. The conditions noted are these: in the assay text read “37 degC” for “30 degC”, read-out: Stability. In general terms: Liver microsomes are vesicles of endoplasmic reticulum, rich in cytochrome P450 enzymes.
The nature of data set [2]: Metabolic stability in rat liver microsomes at 5 uM after 30 min […]. Type of data set: ADME, Microsome. The settings on record: in the assay text read “37 degC” for “30 degC”, read-out: Stability.
Data set [3] in a line: Solubility in simulated gastric fluid at pH 1.8, 37 degC after 24 hrs. Type of data set: physicochemical.
Data set [4] is described as follows: Solubility in PBS at pH 7.2, 37 degC after 24 hrs. In kind it is physicochemical.
Data set [5] has as its system Rattus norvegicus. Kind of data set: Inhibition of adjuvant-induced arthritis in Wistar rat at 0.01 mg/kg, po. In kind it is functional. The essentials:
(§1)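 Adjuvant-induced arthritis in male Wistar rats run as a therapeutic protocol. Compounds were given orally once daily for 7 days, starting on day 14 after arthritis induction. Paw edema was measured 24 h after the last dose. Results are reported as ED50 from four doses (six to eight animals per group) or as % inhibition at the stated dose.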

The species named for data set [6] is Rattus norvegicus. In words: Inhibition of yeast-induced pyresis in Wistar rat. In kind it is functional. An outline of the steps:
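Yeast-induced pyresis in rats, an acute therapeutic protocol with a single oral dose. Temperature was measured at 1 h intervals from 1 to 5 h after dosing. ED50 was derived from four doses with six to eight animals per group.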

Data set [7] is described as follows: Cmax in Wistar rat at 1 mg/kg, po. In kind it is ADME, organism-based. Further details: dose 1 mg/kg, route oral. The settings on record: in vivo.
Data set [8] can be described thus: Tmax in Wistar rat at 1 mg/kg, po. Type of data set: ADME, organism-based. The arrangement: dose 1 mg/kg, route oral. The settings on record: in vivo.
Data set [9] is described as follows: AUC in Wistar rat at 1 mg/kg, po. The settings on record: plasma. Type of data set: ADME, organism-based. Further details: dose 1 mg/kg, route oral.
Data set [10] deals with Rattus norvegicus. Kind of data set: Cmax in Wistar rat after administration as its prodrug at 1 mg/kg, po. In kind it is ADME, organism-based. The settings on record: in vivo. Further details: dose 1 mg/kg, route oral.
The subject of data set [11] is Rattus norvegicus. Kind of data set: Tmax in Wistar rat after administration as its prodrug at 1 mg/kg, po. In kind it is ADME, organism-based. Further details: dose 1 mg/kg, route oral. The settings on record: in vivo.
The test system of data set [12] is Rattus norvegicus. Kind of data set: AUC in Wistar rat after administration as its prodrug at 1 mg/kg, po. In kind it is ADME, organism-based, Plasma. The arrangement: dose 1 mg/kg, route oral. The conditions noted are these: in vivo.
Data set [13] concerns Rattus norvegicus. Kind of data set: Ratio AUC for prodrug to the parent compound in Wistar rat at 1 mg/kg, po. In kind it is ADME, organism-based. The arrangement: dose 1 mg/kg, route oral. The conditions noted are these: in vivo.
The subject of data set [14] is Rattus norvegicus. In words: Inhibition of adjuvant-induced arthritis in Wistar rat at 0.1 mg/kg, po. In kind it is functional. The essentials: as §1
Data set [15] has as its target T1, Prostaglandin G/H synthase 2 (Homo sapiens, UniProt P35354).
T1 sequence (P35354 whole entry): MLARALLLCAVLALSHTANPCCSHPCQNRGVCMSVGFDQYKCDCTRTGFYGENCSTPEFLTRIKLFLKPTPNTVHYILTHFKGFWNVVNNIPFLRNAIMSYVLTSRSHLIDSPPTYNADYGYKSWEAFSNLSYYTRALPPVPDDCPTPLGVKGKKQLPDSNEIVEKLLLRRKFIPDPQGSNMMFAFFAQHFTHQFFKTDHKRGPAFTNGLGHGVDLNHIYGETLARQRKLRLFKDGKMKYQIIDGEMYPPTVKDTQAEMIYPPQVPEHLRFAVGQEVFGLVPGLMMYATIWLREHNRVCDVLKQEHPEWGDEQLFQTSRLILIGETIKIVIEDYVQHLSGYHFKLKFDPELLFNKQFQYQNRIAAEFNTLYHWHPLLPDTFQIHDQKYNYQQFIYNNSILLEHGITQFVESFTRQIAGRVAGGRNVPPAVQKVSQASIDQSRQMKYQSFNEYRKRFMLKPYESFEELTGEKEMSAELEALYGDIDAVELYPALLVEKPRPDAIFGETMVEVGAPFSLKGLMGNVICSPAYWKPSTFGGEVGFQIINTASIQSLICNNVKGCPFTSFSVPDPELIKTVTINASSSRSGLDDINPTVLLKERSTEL
In words: Inhibition of COX2 in human whole blood. Type of data set: tissue-based.

Data set [16] has as its system Rattus norvegicus. Kind of data set: Activity against adjuvant-induced arthritis in po dosed Wistar rat. In kind it is functional, organism-based. The essentials:
as §1

pIC50: −log10 of the molar value. In brackets after ≈: the same amount, converted by molar mass.

For `Cc1cc(=O)c(Oc2ccc(Br)cc2F)c(-c2ccc(S(C)(=O)=O)cc2)o1`, the remaining at 0.5 h, 5 µM in data set [1] was 12%; in data set [2] it was 34%. Moreover, the solubility at 24 h in [3] is 4 µg/mL (≈ 8.82 µM); in data set [4], 1 µg/mL (≈ 2.21 µM). Also, the inhibition in vivo at 0.01 mg/kg in the data set with Rattus norvegicus [5] came out at 60%. Moreover, the 50% effective dose (ED50) in the data set filed under Rattus norvegicus [6] came out at 3.2 mg/kg. The Cmax in [7] was 177 ng/mL; in the data set with Rattus norvegicus [10] it was 243 ng/mL. Also, the values for the Tmax (in data set [8]; with Rattus norvegicus [11]) were 2.2 h and 1.5 h, respectively. In addition, the values for the AUC (in [9]; in the data set on Rattus norvegicus [12]) were 1270 ng·h/mL and 1125 ng·h/mL, respectively. Moreover, the “Ratio AUC” value in the data set on Rattus norvegicus [13] came to 28.

For `Cc1cc(=O)c(Oc2ccc(F)cc2F)c(-c2ccc(S(C)(=O)=O)cc2)o1`, the values for the remaining at 0.5 h, 5 µM in data set [1] and in [2] were 2% and 26%, respectively. The results for the solubility at 24 h in [3] and in data set [4] were 9 µg/mL (≈ 22.9 µM) and 7 µg/mL (≈ 17.8 µM), respectively. Moreover, the inhibition in vivo at 0.1 mg/kg in the data set on Rattus norvegicus [14] stood at 68%. The molecule also displayed an ED50 in the data set listed under Rattus norvegicus [6] of 0.7 mg/kg. The results for the Cmax (in [7]; in the data set on Rattus norvegicus [10]) were 1510 ng/mL and 2959 ng/mL, respectively. The Tmax worked out at 1 h in data set [8] and 2.3 h in the data set on Rattus norvegicus [11]. Besides, the AUC was 9220 ng·h/mL in data set [9] and 18646 ng·h/mL in the data set with Rattus norvegicus [12]. Also, the “Ratio AUC” value with Rattus norvegicus [13] is listed as 14.

On to `Cc1cc(=O)c(Oc2ccc(Cl)cc2F)c(-c2ccc([S@+](C)[O-])cc2)o1`, for which the remaining at 0.5 h, 5 µM in data set [1] was 41%; in [2] it was 67%.

For `Cc1cc(=O)c(Oc2ccc(Br)cc2F)c(-c2ccc([S@+](C)[O-])cc2)o1`, in data set [15], the pIC50 was 6.70. Moreover, the remaining at 0.5 h, 5 µM in data set [1] is 42%; in [2] it was 80%.

Take `Cc1cc(=O)c(Oc2ccc(Cl)cc2F)c(-c2ccc([S@@+](C)[O-])cc2)o1`: the values for the remaining at 0.5 h, 5 µM in [1] and in data set [2] were 48% and 87%, respectively.

In turn, `Cc1cc(=O)c(Oc2ccc(Br)cc2F)c(-c2ccc([S@@+](C)[O-])cc2)o1` had a pIC50 in data set [15] of 5.80. Besides, the remaining at 0.5 h, 5 µM in [1] was determined as 62%; in [2], 93%.

As to `Cc1cc(=O)c(Oc2ccc(F)cc2F)c(-c2ccc([S@+](C)[O-])cc2)o1`, the pIC50 in [15] was 6.57. Besides, the figures for the remaining at 0.5 h, 5 µM in [1] and in [2] were 17% and 38%, respectively.

With `Cc1cc(=O)c(Oc2ccc(F)cc2F)c(-c2ccc([S+](C)[O-])cc2)o1` (configuration not stated), the pIC50 in data set [15] is 6.04. The remaining at 0.5 h, 5 µM turned out to be 24% in [1] and 54% in [2]. In addition, the solubility at 24 h in data set [3] is 527 µg/mL (≈ 1400 µM); in data set [4], 150 µg/mL (≈ 399 µM). Besides, the inhibition in vivo at 0.1 mg/kg with Rattus norvegicus [14] turned out to be 59%. The molecule further had an ED50 in the data set filed under Rattus norvegicus [6] of 1.3 mg/kg. The molecule also registered a Cmax in data set [7] of 1310 ng/mL. Further, the Tmax in data set [8] worked out at 0.3 h. In addition, in [9], the AUC came to 1310 ng·h/mL.

Turning to `Cc1cc(=O)c(Oc2ccc(Cl)cc2F)c(-c2ccc([S+](C)[O-])cc2)o1` (configuration not stated), the remaining at 0.5 h, 5 µM in data set [1] worked out at 57%; in data set [2], 86%. Besides, the solubility at 24 h in data set [3] is 70 µg/mL (≈ 178 µM); in [4], 37 µg/mL (≈ 94.2 µM). Also, in the data set with Rattus norvegicus [14], the inhibition in vivo at 0.1 mg/kg turned out to be 56%. For the same molecule, the ED50 in the data set filed under Rattus norvegicus [6] is 2.3 mg/kg.

Regarding `Cc1cc(=O)c(Oc2ccc(Br)cc2F)c(-c2ccc([S+](C)[O-])cc2)o1` (configuration not stated), the remaining at 0.5 h, 5 µM in data set [1] is 64%; in data set [2], 77%. The values for the solubility at 24 h in [3] and in data set [4] were 31 µg/mL (≈ 70.9 µM) and 15 µg/mL (≈ 34.3 µM), respectively. In addition, in the data set with Rattus norvegicus [5], the inhibition in vivo at 0.01 mg/kg turned out to be 58%. It took a dose of 2.8 mg/kg to reach the 50% effect level in the data set listed under Rattus norvegicus [6] (ED50). The same molecule gave a Cmax in [7] of 37 ng/mL. The Tmax in data set [8] came to 0.3 h. Further, in data set [9], the AUC turned out to be 43 ng·h/mL.

Consider `Cc1cc(=O)c(Oc2ccc(F)cc2F)c(-c2ccc([S@@+](C)[O-])cc2)o1`, for which the pIC50 in data set [15] was 5.68. Besides, the remaining at 0.5 h, 5 µM was 20% in data set [1] and 55% in data set [2].

As for `Cc1cc(=O)c(Oc2ccc(Cl)cc2F)c(-c2ccc(S(C)(=O)=O)cc2)o1`, the remaining at 0.5 h, 5 µM in data set [1] came out at 6%; in [2], 27%. In addition, the solubility at 24 h is 18 µg/mL (≈ 44 µM) in data set [3] and 5 µg/mL (≈ 12.2 µM) in data set [4]. The inhibition in vivo at 0.1 mg/kg in the data set on Rattus norvegicus [14] was 63%. Besides, the ED50 in the data set listed under Rattus norvegicus [6] worked out at 0.8 mg/kg.

With `Cc1ccc(-c2ncc(Cl)cc2-c2ccc(S(C)(=O)=O)cc2)cn1` [ETORICOXIB], in the data set on Rattus norvegicus [16], the EC50 stood at 0.44 mg/kg. In the data set filed under Rattus norvegicus [6], this molecule displayed an ED50 of 1 mg/kg.

Turning to `CS(=O)(=O)c1ccc(C2=C(c3ccccc3)C(=O)OC2)cc1` [ROFECOXIB], the EC50 in the data set with Rattus norvegicus [16] was determined as 0.3 mg/kg. Also, in the data set filed under Rattus norvegicus [6], it took a dose of 0.9 mg/kg to reach the 50% effect level (ED50).

The term solubility denotes how much of the substance goes into solution per volume. What is called inhibition in vivo is the drop in the measured response relative to a control, in per cent. Broadly, the ED50 is the midpoint of the dose-response relation. What is called Cmax is the highest concentration seen after dosing. Broadly, the Tmax is the time from dosing to the highest level. By AUC is commonly meant concentration integrated over time. Usually pIC50 stands for the negative decadic logarithm of the IC50, by convention in mol/L. Lower therefore signals a large IC50.
